Sampled rows, rich in hits. Any-hit rate of the full collection: about 1.6%.
PG9 Ab binder: binds the HIV-1 gp120 antibody PG9; actives 0.43% (n = 360,000); inhibition, % at 6.7 µM; AID 624416; TR-FRET gp120-PG9 antibody binding; in the data active = inhibition above about 8.5%
VLA-4 inh: inhibition in a human VLA-4 binding assay; P13612; VLA-4 expressing cells, ligand binding flow cytometry; inhibition, % (about 7 µM as worked out from the volumes in the protocol); actives 0.2% (n = 330,000); in the data active = inhibition above about 50%
NR2E3 ag-1: activates human NR2E3 receptor; Q9Y5X4; CHO-S Gal4-NCOR/VP16-NR2E3 two-hybrid, luciferase; inhibition of corepressor binding, % at 3.98 µM; actives 0.35% (n = 360,000); AID 602229;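 active = inhibition above the mean of all tested compounds plus 3 SD, cut at about 70% in these data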;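 note: 0% = DMSO with NR2E3 transfected cells and 100% = cells lacking NR2E3 construct; higher means lower luciferase signal from less NR2E3 corepressor binding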
Rev-erbA mod: modulates human Rev-erb alpha binding to DNA | P20393 | Rev-erbα–FITC-DNA binding, fluorescence polarization, 90 min | activity, % at 10 µM | actives 0.79% (n = 370,000);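 active = activity above about 14%, limit read from the data; passing the limit was not always enough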;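 note: 0% = DMSO wells with 35 nM protein and 100% = DMSO wells with 750 nM protein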
NR2E3 ag-2: agonists of human nuclear receptor NR2E3; inhibition of corepressor binding, % at 4.78 µM; Q9Y5X4; GST-NR2E3/biotin-RetCOR TR-FRET, 1536-well; actives 0.12% (n = 320,000);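 active = percent inhibition above the cutoff of mean plus 3 SD of all tested compounds, set per screening campaign, cut at about 20% in these data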;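 note: 0% = DMSO wells and 100% = biotin wells as full block of FRET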
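Material: NR2E3–RetCOR corepressor complex / Amount: 1.35 nM GST-NR2E3 / Medium: Tris pH 7.5 / Compound: single nominal compound dose of 4.8 µM / Incubation: 5 h at 4 °C / Technique: TR-FRET, Eu(K)-anti-GST donor, streptavidin-D2 acceptor, ex 340, em 617/671 nm / Read-out basis: percent loss of FRET ratio relative to control wells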
NR1D1 mod conf: confirmation of modulators of human Rev-erb alpha DNA binding. actives 61% (n = 3,000). AID 1259319. activation, % at 25 µM. shares compounds with Rev-erbA mod. Rev-erb alpha FITC-DNA binding, fluorescence polarization, 90 min;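 active = activation at or above a set limit, or at least 3 SD above the negative control mean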;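 note: 0% = 35 nM protein with DMSO and 100% = 750 nM protein high control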
RORg DNA counter: affects RORgamma DNA binding in a Rev-erb alpha counter-screen. purified RORgamma protein-FITC-DNA binding, fluorescence polarization. shares compounds with Rev-erbA mod. actives 8% (n = 910). IC50, µM;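 active = Compounds whose fitted half-maximal concentration for disrupting protein-DNA binding is below 10 micromolar; the record names Rev-erb in its text, so the target is in doubt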
An asterisk follows results filed as active; i = inactive; / = no result given.

SMILES	PG9 Ab binder	VLA-4 inh	NR2E3 ag-1	Rev-erbA mod	NR2E3 ag-2	NR1D1 mod conf	others
CCCN1CCS(=O)(=O)N(Cc2cn(Cc3ccc(Cl)cc3)nn2)C(C(=O)OC)C1 (stereo not drawn)	/	/	/	-1.6	/	/
CC1=C(C(=O)OC2CCCCC2)C(c2ccccc2Br)NC(=O)N1 (stereo not drawn)	0.0	10.9	-26.3	15.1*	1.9	15.2
Cc1cc2cc(C)c(NCCNC(=O)c3cccs3)nc2cc1C	-2.6	-3.5	13.7	21.1*	-3.0	-6.9
N#Cc1cc2cc3c(cc2nc1SCC(=O)OC1CCCCC1)OCO3	0.5	-7.4	-17.0	78.7*	1.0	38.2*
N#Cc1c(NC(=O)CSc2nc3c(c(C(F)(F)F)n2)CCc2ccccc2-3)sc2c1CCCC2	1.1	1.6	-8.4	40.1*	-1.1	23.5*
COc1ccc(-n2c(NC(=O)c3ccco3)c(C#N)c3nc4ccccc4nc32)cc1	6.7	-120.5	1.9	-2.0	8.5	/
Cc1ccc(Cn2nc(C)c(NC(=O)CSc3nc4c(c(C(F)(F)F)n3)CCc3ccccc3-4)c2C)cc1	-0.8	-45.3	-3.7	44.6*	-0.9	28.6*
O=C(Nc1nnc(-c2ccccc2)o1)c1cccc(N2C(=O)CCC2=O)c1	0.7	-5.4	-4.9	-3.9	2.3	/
CC1CCCN(c2ncnc3c2cnn3-c2ccccc2)C1 (stereo not drawn)	-1.1	-8.3	5.3	-7.5	-0.3	/
COC(=O)[C@]1(C)CCC[C@@]2(C)C3CC[C@@]4(C)C[C@]3(CCC21)CC4=NO (stereo partly drawn)	0.4	8.6	-2.8	16.8*	4.0	10.7
C=CCn1c(=O)c(C(=O)NCCc2ccc(Cl)cc2)c(O)c2cc(OC)c(OC)cc21	-0.3	9.4	-36.8	28.9*	-2.0	3.8
O=C(C[C@@H]1CC[C@@H]2[C@H](COC[C@H](O)CN2Cc2cccc(C(F)(F)F)c2)O1)NCc1ccc(Cl)cc1	2.3	/	/	-2.5	/	/
Cc1ccc2cc(-c3noc(C4CCCCC4)n3)c(=O)[nH]c2c1	0.3	35.3	11.7	41.4*	2.5	33.9*	RORg DNA counter=>40
Cc1ccc(S(=O)(=O)N(C)c2ccc(OCC(=O)Nc3nc4c(ccc5ccccc54)s3)cc2)cc1	-2.0	9.1	-36.3	24.4*	-0.6	26.9*
C[n+]1cc(C(=O)N2CCCCC2)ccc1/C=C/c1c[nH]c2ccccc12	-10.2	-106.7	-0.6	74.7*	-1.3	57.6*	RORg DNA counter=>40
Nn1c(SCC(=O)Nc2ccccc2-c2ccccc2)nnc1-c1cc(-c2ccc(Cl)cc2)n[nH]1	/	/	/	-1.5	/	/
COc1ccc(C(=O)Nc2nc(-c3ccccc3)c(C(C)=O)s2)c(OC)c1	1.7	-6.4	-36.0	24.8*	-1.7	14.9
Cc1c[nH]c2cccc(-c3ccc(OCc4ccccc4)cc3)c12	/	/	/	9.2	/	/
CC(C)c1nc2sc3c(NCc4ccco4)ncnc3c2c2c1COC(C)(C)C2	0.6	-2.7	22.1	0.7	-2.7	/
CCOc1ccc(CCNC(=O)c2cc3ccsc3n2C)cc1OC	/	/	/	-0.9	/	/
O=C1/C(=C\c2c(NCCOCCO)nc3ccccn3c2=O)SC(=S)N1Cc1ccco1	-1.7	-57.1	-11.1	32.8*	-0.3	11.3
COc1ccc(C(=O)C[n+]2ccc(N(C)C)cc2)cc1	-2.7	13.7	-18.5	-2.5	0.2	/
COc1ccc(-c2csc(Nc3ncccc3C)n2)cc1OC	-0.3	9.6	-94.4	2.5	3.4	/
CCOCCCNc1nc2c(-c3ccccc3)nnn2c2ccccc12	-0.8	-15.5	-15.6	26.5*	2.0	6.7
CCc1nnc(NC(=O)CSc2nc3c(cc2C#N)CCC3)s1	1.1	0.2	-135.8	28.6*	-2.2	30.9*
SMILES	PG9 Ab binder	VLA-4 inh	NR2E3 ag-1	Rev-erbA mod	NR2E3 ag-2	NR1D1 mod conf	others
COC(=O)c1ccc2nc(-c3ccccc3)c(Cc3ccccc3C(F)(F)F)n2c1	0.6	/	-18.2	22.1*	/	19.5*
CN(C)c1ccc(/C=C2/C=C(c3ccc4c(c3)CCCC4)OC2=O)cc1	1.5	-146.0	-16.9	24.6*	0.8	3.1
O=C(C1=NN[C@@H]2C(=O)N(Cc3ccccc3)C(=O)[C@H]12)c1ccc([N+](=O)[O-])cc1	-0.2	4.5	3.3	15.9*	-0.3	4.2
Cn1c(=O)c2c(nc(SCC(=O)c3cccs3)n2Cc2ccc(F)cc2)n(C)c1=O	0.8	4.6	-7.5	133.4*	1.6	99.9*	RORg DNA counter=>40
Cc1cnn(-c2ccccc2)c1NC(=O)COCc1ccccc1	/	/	/	-2.4	/	/
CC1=NN(c2ccccc2)C(=O)/C1=C\C=C1/N(C)c2ccccc2C1(C)C	-3.9	-9.6	-13.8	79.0*	5.0	87.2*	RORg DNA counter=8.63*
O=C(Nc1nc2ccc(Cl)cc2s1)c1cccc(N2C(=O)CCC2=O)c1	1.2	-1.4	-55.5	43.0*	-5.2	7.5
CC1=NN(c2ccccc2)C(=O)/C1=C\C=C1\N(C)c2ccccc2C1(C)C	-3.0	0.2	-13.6	49.4*	-2.3	54.3*	RORg DNA counter=>40
O=C(Nc1ccc(C(O)(C(F)(F)F)C(F)(F)F)cc1)c1ccc(F)cc1F	/	/	/	2.6	/	/
CCC(=O)OCC(=O)[C@@]1(OC(=O)CC)[C@@H](C)CC2C3CCC4=CC(=O)C=C[C@]4(C)[C@@]3(F)[C@@H](O)C[C@@]21C (stereo partly drawn)	/	/	/	-7.3	/	/
O=C(c1cc(COc2cccc(C(F)(F)F)c2)on1)N1C[C@@H]2CCC[C@H]1C2	1.0	4.8	-60.7	5.9	-2.6	/
C1COC(NC(C2CC2)C2CC2)=N1	-0.3	24.5	9.1	16.7*	1.1	-6.8
O=C(Cn1cccc1C(=O)c1ccccc1)NCc1ccccc1	0.2	21.4	3.3	8.2	2.4	/
COc1ccc(C(=O)Nc2nc3cc4c(cc3s2)OCO4)c(OC)c1	5.8	17.5	-138.0	18.7*	-59.8	11.5*
CCOC(=O)c1nnn2c1nc(Nc1cccc(C(F)(F)F)c1)c1ccccc12	-1.9	1.1	2.1	48.9*	1.1	38.3*	RORg DNA counter=>40
O=S(=O)(NCCN1CCCC1)c1ccc(C(F)(F)F)cc1	-0.8	-5.6	0.7	-3.0	1.0	/
CCOCC(=O)Nc1nc2ccc(S(C)(=O)=O)cc2s1	1.3	14.7	-9.5	-5.5	-0.4	/
NS(=O)(=O)c1ccc(CCNC(=O)c2ccc(Cn3c(=O)[nH]c4ccccc4c3=O)cc2)cc1	8.4	-1.0	-14.6	19.3*	-3.3	1.1
Cc1ccc(C2=C(O)c3ccccc3C(=O)C2=O)cc1	-9.8	2.0	-30.1	4.2	-6.1	/
CC(=O)Nc1nc(COc2ccccc2)cs1	-3.6	0.1	-42.6	0.3	-5.9	/
CCOC(=O)c1c(NC(=O)CSc2nc3cc(Cl)ccc3s2)sc(C(C)=O)c1C	-5.6	6.7	/	65.2*	5.0	4.2
CC1=CC2(C(Cc3ccccc3)N(CC3CC3)C(=NC(=O)c3ccccc3)N2C(=O)OCc2ccccc2)n2c(=O)n(-c3ccccc3)c(=O)n2C1 (stereo not drawn)	/	/	/	-2.5	/	/
CCC(Oc1ccccc1)C(=O)Nc1cc(C(F)(F)F)ccc1N1CCOCC1 (stereo not drawn)	-0.4	1.3	28.4	16.2*	8.9	12.4
COc1cc2c(cc1OC)[C@@]1(c3ccccc3)CCCC[C@H]1[C@@H]2NC(=O)C(F)(F)F	-0.2	/	/	-3.9	/	/
